# Target: T1, 3',5'-cyclic-AMP phosphodiesterase 4D (Homo sapiens, UniProt Q08499)
# Assay: Inhibition of human PDE4D2 catalytic domain (86 to 413 amino acids) expressed in Escherichia coli strain BL21 after 15 mins using [3H]-cAMP by liquid scintillation counting
# In short: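 IC50 determined against PDE4D2 only for compounds that gave more than 50% inhibition in the 10 μM primary screen. Substrate was [3H]cAMP and read-out was liquid scintillation counting. Enzyme was produced using LB medium. Rolipram served as the reference inhibitor. The method otherwise follows the authors' earlier reports.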
# T1 sequence (Q08499 whole entry, the tested form may be a part): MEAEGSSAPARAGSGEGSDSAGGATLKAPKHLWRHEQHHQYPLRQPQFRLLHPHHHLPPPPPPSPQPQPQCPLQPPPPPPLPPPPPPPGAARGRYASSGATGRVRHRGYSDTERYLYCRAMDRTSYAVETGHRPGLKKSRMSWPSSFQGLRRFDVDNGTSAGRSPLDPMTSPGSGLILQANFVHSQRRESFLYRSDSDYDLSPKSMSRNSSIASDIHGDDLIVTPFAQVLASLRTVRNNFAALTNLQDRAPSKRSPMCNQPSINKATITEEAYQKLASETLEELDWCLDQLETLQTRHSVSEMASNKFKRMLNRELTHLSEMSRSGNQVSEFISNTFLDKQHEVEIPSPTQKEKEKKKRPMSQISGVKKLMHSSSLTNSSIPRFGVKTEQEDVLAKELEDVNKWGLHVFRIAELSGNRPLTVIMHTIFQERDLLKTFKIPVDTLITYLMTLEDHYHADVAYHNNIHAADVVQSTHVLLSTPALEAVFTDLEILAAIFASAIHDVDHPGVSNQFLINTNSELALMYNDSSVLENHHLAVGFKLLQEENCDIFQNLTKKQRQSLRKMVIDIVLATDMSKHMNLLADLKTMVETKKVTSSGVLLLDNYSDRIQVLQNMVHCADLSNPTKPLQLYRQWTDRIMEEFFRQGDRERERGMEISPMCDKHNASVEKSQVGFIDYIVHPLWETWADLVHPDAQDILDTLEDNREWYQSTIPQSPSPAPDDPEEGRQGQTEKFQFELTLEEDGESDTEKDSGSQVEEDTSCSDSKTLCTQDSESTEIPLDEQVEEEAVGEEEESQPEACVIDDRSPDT
row,Compound,IC50 [µM]
1,CCCCC[C@@H](/C=C/[C@@H]1[C@@H](C/C=C\CCCC(=O)OC)[C@@H](O)C[C@H]1OC(C)=O)OC(C)=O,5.5
2,CCCCC[C@@H](/C=C/[C@@H]1[C@@H](C/C=C\CCCC(=O)OC)[C@@H](OC(C)=O)C[C@H]1OC(C)=O)OC(C)=O,1.4
3,CCC(CC[C@@H](/C=C/[C@@H]1[C@@H](C/C=C\CCCC(=O)OC)[C@@H](OC(C)=O)C[C@H]1OC(C)=O)OC(C)=O)OC(C)=O (stereo partly specified),3.7
4,CCCCC[C@@H](/C=C/[C@@H]1[C@@H](/C=C/CCCCC(=O)OC)[C@@H](O)C[C@H]1OC(C)=O)OC(C)=O,7.2
5,CCCCC[C@@H](/C=C/[C@@H]1[C@@H](C/C=C\CCCC(=O)OC)[C@@H](OC(C)=O)C[C@H]1O)OC(C)=O,4.7
6,CCC(=O)CC[C@@H](/C=C/[C@@H]1[C@@H](C/C=C\CCCC(=O)OC)[C@@H](O)C[C@H]1OC(C)=O)OC(C)=O,12.1
7,CCC(=O)CC[C@@H](/C=C/[C@@H]1[C@@H](C/C=C\CCCC(=O)OC)[C@@H](OC(C)=O)C[C@H]1OC(C)=O)OC(C)=O,10.6
8,CCC(CC[C@@H](/C=C/[C@@H]1[C@@H](C/C=C\CCCC(=O)OC)[C@@H](OC(=O)[C@](OC)(c2ccccc2)C(F)(F)F)C[C@H]1OC(C)=O)OC(=O)[C@](OC)(c1ccccc1)C(F)(F)F)OC(C)=O (stereo partly specified),3.6
9,CCC(=O)CC[C@@H](/C=C/[C@@H]1[C@@H](C/C=C\CCCC(=O)O)[C@@H](O)C[C@H]1OC(C)=O)OC(C)=O,16.9
10,CCC(CC[C@@H](/C=C/[C@@H]1[C@@H](C/C=C\CCCC(=O)OC)[C@@H](OC(=O)[C@@](OC)(c2ccccc2)C(F)(F)F)C[C@H]1OC(C)=O)OC(=O)[C@@](OC)(c1ccccc1)C(F)(F)F)OC(C)=O (stereo partly specified),5.9

# Target: T1, 3',5'-cyclic-AMP phosphodiesterase 4D
# Assay: Inhibition of human PDE4D2 catalytic domain (86 to 413 amino acids) expressed in Escherichia coli strain BL21 at 10 uM after 15 mins using [3H]-cAMP by liquid scintillation counting
# In short: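 Single-point primary screen of percent inhibition against PDE4D2 at an initial concentration of 10 μM, using [3H]cAMP as substrate and liquid scintillation counting of radioactivity. Enzyme was produced using LB medium. Rolipram served as the reference inhibitor. The method follows the authors' earlier reports.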
row,Compound,inhibition [%]
1,CCC(CC[C@@H](/C=C/[C@@H]1[C@@H](C/C=C\CCCC(=O)OC)[C@@H](O)C[C@H]1OC(C)=O)OC(C)=O)OC(C)=O (stereo partly specified),38.7
2,CCCCC[C@@H](/C=C/[C@@H]1[C@@H](C/C=C\CCCC(=O)OC)[C@@H](O)C[C@H]1OC(C)=O)OC(C)=O,71.9
3,CCCCC[C@@H](/C=C/[C@@H]1[C@@H](C/C=C\CCCC(=O)OC)[C@@H](OC(C)=O)C[C@H]1OC(C)=O)OC(C)=O,94.6
4,CCC(CC[C@@H](/C=C/[C@@H]1[C@@H](C/C=C\CCCC(=O)OC)[C@@H](OC(C)=O)C[C@H]1OC(C)=O)OC(C)=O)OC(C)=O (stereo partly specified),66.5
5,CCCCC[C@@H](/C=C/[C@@H]1[C@@H](/C=C/CCCCC(=O)OC)[C@@H](O)C[C@H]1OC(C)=O)OC(C)=O,57.3
6,CCC(=O)CC[C@H](O)/C=C/[C@@H]1[C@@H](C/C=C\CCCC(=O)O)[C@@H](O)C[C@H]1O,10.1
7,CCC(=O)CC[C@H](O)/C=C/[C@@H]1[C@@H](C/C=C\CCCC(=O)O)[C@@H](O)C[C@H]1OC(C)=O,26
8,CCC(CC[C@H](O)/C=C/[C@@H]1[C@@H](C/C=C\CCCC(=O)OC)[C@@H](O)C[C@H]1OC(C)=O)OC(C)=O (stereo partly specified),-6.05
9,CCCCC[C@@H](/C=C/[C@@H]1[C@@H](C/C=C\CCCC(=O)OC)[C@@H](OC(C)=O)C[C@H]1O)OC(C)=O,74.7
10,CCC(CC[C@H](O)/C=C/[C@@H]1[C@@H](C/C=C\CCCC(=O)OC)[C@@H](OC(C)=O)C[C@H]1OC(C)=O)OC(C)=O (stereo partly specified),11.4
11,CCC(=O)CC[C@@H](/C=C/[C@@H]1[C@@H](C/C=C\CCCC(=O)OC)[C@@H](O)C[C@H]1OC(C)=O)OC(C)=O,57.2
12,CCC(CC[C@@H](/C=C/[C@@H]1[C@@H](C/C=C\CCCC(=O)OC)[C@@H](OC(C)=O)C[C@H]1OC(C)=O)OC(=O)[C@@](OC)(c1ccccc1)C(F)(F)F)OC(C)=O (stereo partly specified),15.1
13,CCC(=O)CC[C@@H](/C=C/[C@@H]1[C@@H](C/C=C\CCCC(=O)OC)[C@@H](OC(C)=O)C[C@H]1OC(C)=O)OC(C)=O,65
14,CCCCC[C@@H](/C=C/[C@@H]1[C@@H](CCCCCCC(=O)OC)[C@@H](O)C[C@H]1OC(C)=O)OC(C)=O,41.7
15,CCC(O)CC[C@H](O)/C=C/[C@@H]1[C@@H](C/C=C\CCCC(=O)O)[C@@H](O)C[C@H]1O (stereo partly specified),-3.93
16,CCC(CC[C@@H](/C=C/[C@@H]1[C@@H](C/C=C\CCCC(=O)OC)[C@@H](OC(=O)[C@](OC)(c2ccccc2)C(F)(F)F)C[C@H]1OC(C)=O)OC(=O)[C@](OC)(c1ccccc1)C(F)(F)F)OC(C)=O (stereo partly specified),58
17,CCC(CC[C@H](O)/C=C/[C@@H]1[C@@H](C/C=C\CCCC(=O)O)[C@@H](O)C[C@H]1OC(C)=O)OC(C)=O (stereo partly specified),3.12
18,CCC(CC[C@@H](/C=C/[C@@H]1[C@@H](C/C=C\CCCC(=O)OC)[C@@H](OC(C)=O)C[C@H]1OC(C)=O)OC(=O)[C@](OC)(c1ccccc1)C(F)(F)F)OC(C)=O (stereo partly specified),28.4
19,CCC(=O)CC[C@@H](/C=C/[C@@H]1[C@@H](C/C=C\CCCC(=O)O)[C@@H](O)C[C@H]1OC(C)=O)OC(C)=O,50.4
20,CCC(=O)CC[C@H](O)/C=C/[C@@H]1[C@@H](C/C=C\CCCC(=O)OC)[C@@H](O)C[C@H]1OC(C)=O,21.9
21,CCC(CC[C@@H](/C=C/[C@@H]1[C@@H](C/C=C\CCCC(=O)OC)[C@@H](OC(=O)[C@@](OC)(c2ccccc2)C(F)(F)F)C[C@H]1OC(C)=O)OC(=O)[C@@](OC)(c1ccccc1)C(F)(F)F)OC(C)=O (stereo partly specified),51.1

# — ChEMBL document CHEMBL3352813, “Prostaglandin Derivatives: Nonaromatic Phosphodiesterase-4 Inhibitors from the Soft Coral Sarcophyton ehrenbergi” (J Nat Prod, 2014)
